Activity calls are given as the source filed them. No cut-off for these calls is given here.
Key:
[1] = biological target: T1, Macrophage migration inhibitory factor (Homo sapiens, UniProt P14174); assay: (§1) Inhibition of human recombinant MIF tautomerase
T1 sequence (P14174 whole entry): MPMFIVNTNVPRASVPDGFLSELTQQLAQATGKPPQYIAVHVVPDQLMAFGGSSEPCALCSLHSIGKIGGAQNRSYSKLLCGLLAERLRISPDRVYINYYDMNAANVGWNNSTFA

[2] = biological target: T2, MIF/CD74 (Macrophage migration inhibitory factor and HLA-DR antigens-associated invariant chain) (Homo sapiens) (UniProt P14174+P04233); assay: (§2) Inhibition of human MIF-CD74 binding; format: protein assay
In short: (§3)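 Compounds pre-incubated 30 min at room temperature with biotinylated recombinant human MIF (2 ng/µl), then added to wells overnight at 4 °C. Bound MIF detected with streptavidin-alkaline phosphatase and p-nitrophenyl phosphate, A405 expressed as percent of MIF-alone wells. 10–12 concentrations spanning ~500-fold; at least three independent assays.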

[3] = biological target: T3, MIF/CD74 (Macrophage migration inhibitory factor and HLA-DR antigens-associated invariant chain) (Homo sapiens, UniProt P04233+P14174); assay: as §2; format: protein assay; in short: as §3
T3 sequence (P14174 whole entry): T1 sequence (P14174 whole entry)
T3 sequence (P04233 whole entry): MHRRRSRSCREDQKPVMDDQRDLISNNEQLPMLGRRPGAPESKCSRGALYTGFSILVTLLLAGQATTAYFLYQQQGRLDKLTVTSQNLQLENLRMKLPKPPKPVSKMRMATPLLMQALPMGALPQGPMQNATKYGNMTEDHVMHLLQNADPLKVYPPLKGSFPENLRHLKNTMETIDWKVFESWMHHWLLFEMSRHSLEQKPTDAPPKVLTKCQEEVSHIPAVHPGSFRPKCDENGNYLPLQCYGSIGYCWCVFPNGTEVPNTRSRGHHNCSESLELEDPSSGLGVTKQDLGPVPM

[4] = biological target: T4, Macrophage migration inhibitory factor (Homo sapiens) (UniProt P14174); assay: as §1
T4 sequence (whole entry): T1 sequence (P14174 whole entry)

[5] = biological target: T2, MIF/CD74 (Macrophage migration inhibitory factor and HLA-DR antigens-associated invariant chain) (Homo sapiens); assay: Inhibition of human MIF-CD74 binding at 10 uM; format: protein assay; set-up: scale not given: the % may be the effect or the level left
[6] = biological target: T4, Macrophage migration inhibitory factor (Homo sapiens); assay: Inhibition of human recombinant MIF tautomerase at 10 uM; set-up: scale not given: the % may be the effect or the level left

Row | Compound | Activity [2] | IC50 [3] | other results
1 | CC(C)(C)OC(=O)C[C@H]1CC(c2ccc(O)c(F)c2)=NO1 (racemic) |  |  | IC50 [1]: 0.55 µM
2 | CC(OC(=O)c1ccc(-c2ccc(O)cc2)cc1)C(=O)NCc1ccccc1 (stereo not given) | inactive |  | 
3 | Oc1csc(Cc2nc(-c3ccc(-c4ccccc4)cc3)cs2)n1 |  | 65 µM | IC50 [1]: 300 µM
4 | O=C(O)COc1ccc2occ(C(=O)c3ccccc3)c2c1 |  | 1500 µM | IC50 [1]: 980 µM
5 | Ic1cc(-c2ccccc2)ncn1 | inactive |  | 
6 | COC(=O)C[C@H]1CC(c2ccc(O)cc2)=NO1 (racemic) |  |  | Activity [4]: inactive; Activity [5]: 40%
7 | CCOc1cc(/C=C2\Oc3cc(O)ccc3C2=O)ccc1O | inactive |  | 
8 | CC(=O)Oc1ccc2nc(-c3cc4ccccc4o3)oc(=O)c2c1 |  | 2.5 µM | 
9 | O=c1oc2c(O)c(O)ccc2cc1-c1nc2ccccc2s1 | inactive |  | 
10 | O=C(Nc1cccc2ccccc12)C(=O)c1c[nH]c2ccccc12 | inactive |  | 
11 | OCc1nc2ccccc2n1Cc1ccc2ccccc2c1 | inactive |  | 
12 | N#C/C(=C\c1ccc(-c2ccccc2)cc1)c1ccccn1 | inactive |  | 
13 | O=C(O)c1cc(-n2cnnc2)ccc1Cl |  | 250 µM | Activity [4]: inactive
14 | Oc1ccc(/C=C/c2ccc3cccc(O)c3n2)cc1 |  | 8 µM | Activity [6]: 40%
15 | Cc1ccc(-n2cnc3ccccc3c2=O)cc1Cl | inactive |  | 
16 | O=C(O)c1cc(-n2cnnn2)ccc1O |  | 550 µM | Activity [4]: inactive
17 | O=c1c2ccc(F)cc2sn1-c1ccc(Cl)cc1 | inactive |  | 
18 | Oc1ccc2c(c1)oc1ccccc12 |  | 900 µM | Activity [6]: 38%
19 | CC(=O)Nc1cccc2ccc(-c3cnc4ccccc4c3)nc12 | inactive |  | 
20 | O=C(O)c1cccc(-n2ccnc2)c1 | inactive |  | 
21 | Oc1c(C(Nc2cccc(F)c2)c2ccccn2)ccc2cccnc12 (stereo not given) |  | 2.5 µM | IC50 [1]: 530 µM
22 | O=c1[nH]nc(-c2cccs2)cc1Cc1ccc(Cl)c(Cl)c1 |  | 250 µM | IC50 [1]: 430 µM
23 | O=C(O)c1cccc(-c2cc[nH]n2)c1 |  | 15 µM | Activity [6]: 30%
24 | Cc1cc(C)c2ccc(C3=C(O)c4ccccc4C3=O)nc2c1O | inactive |  | 
25 | O=C(c1cc2ccccc2o1)N1CCc2ccccc21 |  | 4 µM | 

Source: ChEMBL document CHEMBL1139362, “Discovery of human macrophage migration inhibitory factor (MIF)-CD74 antagonists via virtual screening” (J Med Chem, 2009)
